Measurements published in ChEMBL document CHEMBL4699441, “Identification and Preclinical Evaluation of the Bicyclic Pyrimidine γ-Secretase Modulator BMS-932481” (ACS Med Chem Lett, 2019).
Calls of active or inactive are those of the source. The rule behind the calls is not given here.

How the values were obtained:
[1] = target: Gamma-secretase (Homo sapiens) (UniProt Q96BI3+Q9NZ42+Q8WW43+P49768+Q92542+P49810); test: Modulation of gamma-secretase in human H4 cells overexpressing APP incubated assessed as increase in amyloid beta (1 to 38) secretion for 24 hrs by MALDI-TOF mass spectrometric analysis; format: cell-based; settings: filed as modulator
Method in brief: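 H4-APPsw cells treated with compound; secreted Aβ species quantified by mass spectrometry; total Aβ1-x checked by ELISA up to 10 μM.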

Brain = test: Antialzheimer activity in rat brain assessed as reduction in amyloid beta (1 to 42) AUC at 3 mg/kg measured after 24 hrs relative to control; format: functional; set-up: scale not given: the % may be the effect or the level left
Method in brief: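 Rats dosed orally; brain Aβ1-42 followed over 24 h, and the reduction in brain Aβ1-42 AUC integrated over 0–24 h was fitted to an indirect response PK/PD model.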

PXR (NR1I2) = target: T1, PXR (NR1I2) (Homo sapiens, UniProt O75469); test: Transactivation of PXR (unknown origin) assessed as CYP450 induction relative to 10 uM rifampicin; format: ADME
T1 sequence (O75469 whole entry): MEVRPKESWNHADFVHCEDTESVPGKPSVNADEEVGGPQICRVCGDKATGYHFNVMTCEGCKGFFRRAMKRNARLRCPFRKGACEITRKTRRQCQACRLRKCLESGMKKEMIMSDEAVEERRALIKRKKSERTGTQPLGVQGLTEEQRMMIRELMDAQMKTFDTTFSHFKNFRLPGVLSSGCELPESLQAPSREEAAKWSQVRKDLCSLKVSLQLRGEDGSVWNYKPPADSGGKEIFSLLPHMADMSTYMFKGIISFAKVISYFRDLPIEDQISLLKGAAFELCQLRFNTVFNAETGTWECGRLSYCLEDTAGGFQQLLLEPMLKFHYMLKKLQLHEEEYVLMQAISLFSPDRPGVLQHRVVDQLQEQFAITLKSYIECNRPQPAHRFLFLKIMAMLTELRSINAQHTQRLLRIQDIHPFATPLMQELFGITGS
Method in brief: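 PXR in vitro transactivation assay; maximal response expressed relative to 10 μM rifampicin set as 100%.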

[2] = Inhibition of amyloid beta (x to 42) secretion in human H4 cells overexpressing APP incubated for overnight by HTRF analysis; format: functional, cell-based
[3] = Fraction unbound in Sprague-Dawley rat plasma measured after 24 hrs by LC-MS/MS analysis; format: ADME, cell-free
Cytochrome P450 2C8 = target: T2, Cytochrome P450 2C8 (Homo sapiens, UniProt P10632); test: Inhibition of CYP2C8 in human liver microsomes; format: ADME
T2 sequence (P10632 whole entry): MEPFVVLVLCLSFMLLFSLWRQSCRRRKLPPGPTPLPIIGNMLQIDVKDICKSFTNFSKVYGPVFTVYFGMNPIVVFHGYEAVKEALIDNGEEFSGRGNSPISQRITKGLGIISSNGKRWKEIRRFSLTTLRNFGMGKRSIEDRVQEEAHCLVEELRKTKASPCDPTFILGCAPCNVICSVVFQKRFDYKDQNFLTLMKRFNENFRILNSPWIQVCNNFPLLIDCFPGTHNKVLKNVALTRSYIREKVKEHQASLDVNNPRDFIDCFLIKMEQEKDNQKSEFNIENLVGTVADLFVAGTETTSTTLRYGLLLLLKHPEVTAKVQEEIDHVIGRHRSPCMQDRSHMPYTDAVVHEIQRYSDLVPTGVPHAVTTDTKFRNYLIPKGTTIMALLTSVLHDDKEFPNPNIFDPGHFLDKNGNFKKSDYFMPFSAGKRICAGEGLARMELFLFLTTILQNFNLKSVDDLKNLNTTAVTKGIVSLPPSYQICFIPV

Cytochrome P450 2C19 = Cytochrome P450 2C19 (Homo sapiens, UniProt P33261); test: Inhibition of CYP2C19 in human liver microsomes; format: ADME
Cytochrome P450 3A4 = Cytochrome P450 3A4 (Homo sapiens, UniProt P08684); test: Time dependent inhibition of CYP3A4 in human liver microsomes assessed as inactivation constant; format: ADME
[4] = Oral bioavailability in Sprague-Dawley rat at 2 mg/kg dosed as nano suspension measured up to 24 hrs by LC-MS/MS analysis; format: ADME, organism-based; settings: in vivo
Method in brief: (§1)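 Oral dosing as a nanosuspension in Sprague–Dawley rat, male Beagle dog and male cynomolgus monkey; dogs pretreated with pentagastrin.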

[5] = Oral bioavailability in cynomolgus monkey at 1 mg/kg dosed as nano suspension measured up to 24 hrs by LC-MS/MS analysis; format: ADME, organism-based, Macaca fascicularis; settings: in vivo; method in brief: as §1
[6] = Half life in Beagle dog at 1 mg/kg, iv measured up to 24 hrs by LC-MS/MS analysis; format: ADME, organism-based, Canis lupus familiaris; settings: in vivo
Method in brief: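 Male Beagle dogs and male cynomolgus monkeys, 1 mg/kg by 5 min iv infusion in 9:1 PEG:EtOH, n=3.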

[7] = Cardiotoxicity in unconscious telemeterized rabbit assessed as increase in QTcf time at 10 mg/kg; format: toxicity, organism-based, Oryctolagus cuniculus; settings: in vivo
[8] = Hemodynamic activity in unconscious telemeterized rabbit assessed as increase in blood pressure at >= 10 mg/kg; format: ADME, organism-based, Oryctolagus cuniculus; settings: in vivo
[9] = Hemodynamic activity in conscious telemeterized rat assessed as change in blood pressure at >= 10 mg/kg; format: ADME, organism-based; settings: in vivo
[10] = Toxicity in rat assessed as change in bilirubin secretion at 10 to 100 mg/kg, po administered for 2 week; format: organism-based; settings: in vivo, 336 h, dose 10-100 mg/kg, time 2 weeks
[11] = Toxicity in rat assessed as change in notch related goblet cell metaplasia in the duodenum at 100 mg/kg, po administered for 2 week; format: organism-based; settings: in vivo, 336 h, time 2 weeks
[12] = Toxicity in rat assessed as change in gamma-secretase modulator function at 100 mg/kg, po administered for 2 week; format: organism-based; settings: in vivo, 336 h, time 2 weeks
[13] = Hepatotoxicity in rat at 100 mg/kg, po administered for 2 week; format: toxicity, organism-based; settings: in vivo, 336 h, time 2 weeks
Method in brief: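 Rats given oral doses of 10, 30 or 100 mg/kg daily for 2 weeks in a repeat-dose toxicity study.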

[14] = Cmax in Beagle dog at 300 mg/kg, po measured up to 24 hrs by LC-MS/MS analysis; format: ADME, organism-based, Canis lupus familiaris; set-up: route oral, dose 300 mg/kg, time >=24; settings: in vivo
Method in brief: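 Dogs given an acute single oral dose of 300 mg/kg; plasma Cmax and AUC measured alongside bilirubin and other clinical pathology assessments.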

[15] = Toxicity in Beagle dog assessed as NOAEL administered for 1 month; set-up: species or system Canis lupus familiaris; settings: in vivo, 730 h, time 1 months
[16] = Plasma exposure (AUC) in rat at 10 mg/kg measured after 24 hrs

Chain of Cytochrome P450 3A4 (P08684 whole entry): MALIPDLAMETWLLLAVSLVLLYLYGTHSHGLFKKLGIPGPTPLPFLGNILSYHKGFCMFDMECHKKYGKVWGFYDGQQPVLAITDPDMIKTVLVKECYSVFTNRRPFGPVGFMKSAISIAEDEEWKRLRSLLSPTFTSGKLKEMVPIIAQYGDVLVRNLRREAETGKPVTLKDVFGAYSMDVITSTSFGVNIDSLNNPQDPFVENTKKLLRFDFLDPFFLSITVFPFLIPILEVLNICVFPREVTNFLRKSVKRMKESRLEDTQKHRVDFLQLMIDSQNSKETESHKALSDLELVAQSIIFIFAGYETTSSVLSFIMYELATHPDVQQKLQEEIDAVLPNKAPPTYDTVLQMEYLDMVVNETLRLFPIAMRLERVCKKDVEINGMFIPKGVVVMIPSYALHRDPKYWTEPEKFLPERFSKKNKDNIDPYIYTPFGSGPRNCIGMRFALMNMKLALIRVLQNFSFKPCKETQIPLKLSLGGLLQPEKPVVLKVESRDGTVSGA
Chain of Cytochrome P450 2C19 (P33261 whole entry): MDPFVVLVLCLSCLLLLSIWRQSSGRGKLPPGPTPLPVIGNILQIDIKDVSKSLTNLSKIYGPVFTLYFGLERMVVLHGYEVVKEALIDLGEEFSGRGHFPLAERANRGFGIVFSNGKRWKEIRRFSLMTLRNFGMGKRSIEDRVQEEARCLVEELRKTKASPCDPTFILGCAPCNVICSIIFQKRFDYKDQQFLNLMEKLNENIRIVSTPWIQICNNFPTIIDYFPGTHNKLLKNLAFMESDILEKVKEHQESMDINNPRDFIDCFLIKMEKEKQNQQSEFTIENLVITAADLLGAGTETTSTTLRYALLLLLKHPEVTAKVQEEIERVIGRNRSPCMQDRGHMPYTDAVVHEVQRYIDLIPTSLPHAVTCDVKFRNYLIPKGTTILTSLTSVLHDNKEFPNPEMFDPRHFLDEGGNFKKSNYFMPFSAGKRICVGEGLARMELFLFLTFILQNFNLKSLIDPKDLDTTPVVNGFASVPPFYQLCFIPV

CNc1nc(Nc2ccc(-n3cnc(C)n3)c(OC)c2)nc2c1CC[C@H]2c1ccc(F)cc1
inhibition [1]: Active
Activity (Brain): 45%
Emax (PXR (NR1I2)): 36%
IC50 [2]: 5.5 nM
Fu [3]: 0.7%
IC50 (Cytochrome P450 2C8): 4.5 µM
IC50 (Cytochrome P450 2C19): 8.3 µM
Kinact (Cytochrome P450 3A4): 0.47 min⁻¹
F [4]: 98%
F [5]: 45%
t1/2 [6]: 8.7 h
Time [7]: 3 ms
Activity [8]: Non-Toxic
Activity [9]: Non-Toxic
Activity [10]: Non-Toxic
Activity [11]: Non-Toxic
Activity [12]: Non-Toxic
Activity [13]: Non-Toxic
Cmax [14]: 14 µM
NOAEL [15]: 150 mg/kg
AUC at 24 h [16]: 32 µM·h
